Source: publication PMC2749063 (Current eye research, 2009)
“Also recorded” adds a separate entry of the source. Like-named read-outs stand apart in the source and are kept apart here. Ends that are not written are not given here.

Experiments:
Ad5 [1] = test: Increasing Concentration Direct Inhibition Assay, Ad5; assay type: cell-based, adenovirus
HSV-1 [2] = test: Increasing Concentration Direct Inhibition Assay, HSV-1; assay type: cell-based, herpes simplex virus type 1
In short: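 HSV-1 McKrae strain, grown in Vero cells. Virus incubated with test compound at a range of concentrations in tryptone-saline. Titers were determined by plaque assay. Each concentration has its own tryptone-saline control. Log reduction is the mean titer difference between treated virus and that control.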

Ad5 [3] = test: Direct viral time kill assay, Ad5; assay type: cell-based, adenovirus; conditions: Ad5, 500 μg/ml peptide; for inhibition of Ad5 vs tryptone-saline control (in words): 4 hours, ANOVA p < 0.001
In short: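 Ad5 clinical isolate grown in A549 cells. Peptide stock in sterile water, diluted in tryptone-saline (pH 5.5); mixed with virus to 500 μg/ml final, ~10⁴ PFU/ml; 37°C water bath. Aliquot at 1 h quenched in ice-cold medium with 10% FBS, diluted, plated on A549 monolayers (37°C, 5% CO₂). Gentian violet stain at 7 days, plaques counted, titer as PFU/ml; 7 repeats; log₁₀ ANOVA, Fisher comparisons.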

Ad3 = test: Direct viral time kill assay, Ad3; assay type: cell-based, adenovirus; conditions: Ad3, 500 μg/ml peptide, 4 hours; ANOVA p = 0.008
In short: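 Ad3 reference strain grown in A549 cells. Peptide stock in sterile water, diluted in tryptone-saline (pH 5.5). Final mix: 500 μg/ml peptide with ~10⁴ PFU/ml virus, or tryptone-saline control, at 37°C. At 1 and 4 h, aliquots diluted in ice-cold medium with 10% FBS, then plated on A549 monolayers (37°C, 5% CO₂). After 8-9 days, gentian violet-stained plaques counted as PFU/ml. Log₁₀ titers by ANOVA/Fisher; 7 repeats.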

HSV-1 [4] = test: TOTO-1 assay, HSV-1 envelope/capsid integrity; design: species or system herpes simplex virus type 1; conditions: 5 hours at 37°C
In short: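 HSV-1 McKrae grown in Vero cells. Test compound (2-500 μg/ml) incubated with or without virus (~5 × 10⁴ PFU/ml), 5 h, 37°C. Mixture added to 120 nM TOTO-1 in tryptone-saline pH 8.0; fluorescence read at 485/20 nm excitation, 516/20 nm emission. Signal = raw minus peptide- and virus-derived fluorescence; adenovirus DNA standards. Run in duplicate; repeated at least twice on different days.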

Ad5 [5] = test: TOTO-1 assay, Ad5 capsid integrity; design: species or system adenovirus; conditions: 5 hours at 37°C; for TOTO-1 fluorescence / Ad5 capsid integrity (in words): Ad5, peptide 10-500 μg/ml
bacteria = conditions: cited from earlier work

NQGRHFCGGALIHARFVMTAASCFQ (cysteine pairing not given here) [Peptide A]
initial inhibitory concentration (Ad5 [1]; Ad5, 4 hours incubation): 50 µg/mL | inhibitory effect (log reduction of viral titers) above 100 μg/ml (Ad5 [1]; Ad5, peptide above 100 μg/ml (up to 750 μg/ml), 4 hours incubation): ~2 log reductions | initial inhibitory concentration (HSV-1 [2]; HSV-1, 4 hours incubation): 50 µg/mL | inhibitory effect (log reduction of viral titers) above 100 μg/ml (HSV-1 [2]; HSV-1, peptide above 100 μg/ml (up to 750 μg/ml), 4 hours incubation): ~2 log reductions | inhibition of Ad5 at 1 hour (in words) (Ad5 [3]; 1 hour incubation, data not shown): significantly inhibited | inhibition of Ad5 vs tryptone-saline control (in words) (Ad5 [3]): significantly greater inhibitory activity than the tryptone-saline control | inhibition of Ad3 vs tryptone-saline control (in words) (Ad3): statistically-significant reduction in viral titers | TOTO-1 fluorescence with HSV-1 between 10 and 100 μg/ml (in words) (HSV-1 [4]; HSV-1, peptide 10 to 100 μg/ml): no increase in fluorescence | TOTO-1 fluorescence with HSV-1 from 100 to 500 μg/ml (in words) (HSV-1 [4]; HSV-1, peptide 100 to 500 μg/ml): increasing fluorescence | increase in TOTO-1 fluorescence (Ad5 [5]; Ad5, peptide 500 μg/ml, 120 nM TOTO-1): 65-85% | TOTO-1 fluorescence / Ad5 capsid integrity (in words) (Ad5 [5]): dose-dependent increase in TOTO-1 fluorescence

NQGRHFSGGALIHARFVMTAASCFQ [Peptide B]
inhibition of Ad5 vs tryptone-saline control (in words) (Ad5 [3]): significantly greater inhibitory activity than the tryptone-saline control | inhibition of Ad3 vs tryptone-saline control (in words) (Ad3): statistically-significant reduction in viral titers

IQSPAGQSRCGGFLVREDFVLTAAHCWG (cysteine pairing not given here) [Cathepsin G20-47 peptide, reference compound]
antibacterial activity (in words) (bacteria): negligible antibacterial activity | TOTO-1 fluorescence / Ad5 capsid integrity (in words) (Ad5 [5]): minimal fluorescence; also recorded: no disruptive effect on Ad5 capsid integrity

Asn-Gln-------------Gly-Arg-His-Phe-Cys-Gly-Gly-Ala-Leu-Ile-His-Ala-Arg-Phe-Val-Met-Thr-Ala-Ala-Ser-Ser-Phe-Gln [Peptide C]
inhibition of Ad3 vs tryptone-saline control (in words) (Ad3): statistically-significant reduction in viral titers

Asn-Gln-------------Gly-Arg-His-Phe-Ser-Gly-Gly-Ala-Leu-Ile-His-Ala-Arg-Phe-Val-Met-Thr-Ala-Ala-Ser-Ser-Phe-Gln [Peptide D]
antibacterial activity (in words) (bacteria; ref Previous studies): inactive | inhibition of Ad3 vs tryptone-saline control (in words) (Ad3): statistically-significant reduction in viral titers
